Shown are actives, neighbours in structure and some others; about 1.5% of the full set was active somewhere.
PG9 Ab binder = binds the HIV-1 gp120 antibody PG9 | 0.43% of 360,000 active | inhibition, % at 6.7 µM | AID 624416 | TR-FRET gp120-PG9 antibody binding; in the data active = inhibition above about 8.5%
Rev-erbA mod = Rev-erb alpha (human) modulation | Rev-erbα–FITC-DNA binding, fluorescence polarization, 90 min | 0.79% of 370,000 active | activity, % at 10 µM;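 active = activity above about 14%, limit read from the data; passing the limit was not always enough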;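 also: 0% = DMSO wells with 35 nM protein and 100% = DMSO wells with 750 nM protein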
NR2E3 ag-1 = agonists of human nuclear receptor NR2E3; Q9Y5X4; GST-NR2E3/biotin-RetCOR TR-FRET, 1536-well; inhibition of corepressor binding, % at 4.78 µM; 0.12% of 320,000 active; AID 2300;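 active = percent inhibition above the cutoff of mean plus 3 SD of all tested compounds, set per screening campaign, cut at about 20% in these data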;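 also: 0% = DMSO wells and 100% = biotin wells as full block of FRET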
Target sequence (Q9Y5X4 whole entry, looked up): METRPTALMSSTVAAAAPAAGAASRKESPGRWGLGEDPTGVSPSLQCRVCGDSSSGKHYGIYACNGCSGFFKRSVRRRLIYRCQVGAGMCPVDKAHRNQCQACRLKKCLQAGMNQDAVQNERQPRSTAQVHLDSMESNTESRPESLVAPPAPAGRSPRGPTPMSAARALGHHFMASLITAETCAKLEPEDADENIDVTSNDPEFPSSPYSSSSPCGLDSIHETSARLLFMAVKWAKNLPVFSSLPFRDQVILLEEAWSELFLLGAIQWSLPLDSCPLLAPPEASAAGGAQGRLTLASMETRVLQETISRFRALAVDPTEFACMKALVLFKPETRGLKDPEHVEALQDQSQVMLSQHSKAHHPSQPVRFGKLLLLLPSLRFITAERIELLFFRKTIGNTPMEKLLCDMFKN
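System: GST-tagged NR2E3 plus biotinylated RetCOR corepressor; Buffer or medium: pH 7.5 Tris-based buffer; Probe or stimulus: RetCOR corepressor, biotinylated, 7 nM; Doses: compound at 4.8 µM, single dose; Schedule: 5 h incubation at 4 °C; Technique: time-resolved FRET; Evaluation: percent inhibition of TR-FRET ratio; Replication: one well per compound, singlicate testing.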
NR2E3 ag-2 = agonists of human NR2E3 nuclear receptor; Q9Y5X4; CHO-S Gal4-NCOR/VP16-NR2E3 two-hybrid, luciferase; inhibition of corepressor binding, % at 3.98 µM; 0.35% of 360,000 active;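 active = inhibition above the mean of all tested compounds plus 3 SD, cut at about 70% in these data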;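 also: 0% = DMSO with NR2E3 transfected cells and 100% = cells lacking NR2E3 construct; higher means lower luciferase signal from less NR2E3 corepressor binding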
NR2E3 ag confirm = confirmation of human NR2E3 agonists | shares compounds with NR2E3 ag-2 | CHO-S mammalian two-hybrid NR2E3-NCOR, luciferase luminescence | inhibition, % at 3.98 µM | 51% of 2,300 active | AID 624378;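 active = average inhibition above a cutoff equal to the mean inhibition of all tested compounds plus one SD, cut at about 70% in these data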;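 also: 0% = DMSO in NR2E3 cells and 100% = DMSO in cells lacking NR2E3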
GAL4-VP16 luc = counter-screen for NR2E3 agonists: GAL4-VP16 reporter inhibitors; shares compounds with NR2E3 ag-2; CHO-S GAL4-VP16 luciferase reporter, luminescence; inhibition, % at 3.98 µM; 29% of 2,300 active;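 active = mean inhibition above a cutoff equal to the average over all tested compounds plus one standard deviation, cut at about 70% in these data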;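 also: luciferase from a UAS reporter driven by GAL4-VP16 transactivation; 0% = DMSO with VP16-transfected cells and 100% = DMSO with cells lacking VP16; higher means less reporter light so more repression of VP16 activity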
Numbers without * were called inactive; x = no result shown.

SMILES	PG9 Ab binder	Rev-erbA mod	NR2E3 ag-1	NR2E3 ag-2	NR2E3 ag confirm	GAL4-VP16 luc
CCCOc1ccc(C2NC(=O)NC2=O)cc1 (stereo not given)	1	1	-2	-16	x	x
CNc1cccnc1C=NNC(N)=S	-3	11	x	40	x	x
COc1cc(Br)c(C[N+]2(CCOCCC3CCC4CC3C4(C)C)CCOCC2)cc1OC (stereo not given)	x	6	x	x	x	x
COc1ccc(S(=O)(=O)N2CCC(c3nc4ccccc4o3)CC2)c(OC)c1	x	3	x	x	x	x
CCCc1cc(=O)n2[nH]cc(-c3ccc(Cl)cc3)c2n1	-2	-2	x	93*	98*	71*
O=[N+]([O-])c1ccc(O)c(C2CCCCC2)c1	0	-2	x	99*	99*	92*
COc1ccc(NC(=O)c2oc3ccccc3c2NC(=O)c2ccc(OC)c(OC)c2)c(OC)c1	1	2	x	-8	x	x
CCOc1ccc(CCNC(=O)COC(=O)Cc2ccc(F)cc2)cc1OCC	2	9	2	59	22	13
CC(C)C[C@H]1COc2cc(Br)ccc2S(=O)(=O)N1Cc1cn(CCC2OCCCO2)nn1	x	-2	x	x	x	x
Clc1ccc(-c2nnc3n2N=C(c2ccc(-c4ccccc4)cc2)CS3)cc1	x	-5	x	x	x	x
COc1ccc(NC(=O)COc2cccc3c2OC(C)(C)C3)c(OC)c1	-3	5	x	24	x	x
CN(C)c1ccc(Sc2ccc3nc(N)nc(N)c3c2)cc1	-4	0	x	76*	36	52
CCOCC(=O)Nc1nc2ccc(S(C)(=O)=O)cc2s1	1	-5	0	-10	x	x
C/C(=N\NC(=S)NCc1ccccc1)c1ccccc1	-2	2	1	56	-36	-40
C/C(C=NNC(=O)CSc1nnc(-c2ccc(Cl)cc2)n1-c1ccccc1)=C\c1ccccc1	x	-1	x	x	x	x
Cc1ccc(OCCN2CCN(c3ncnc4sc(C)c(C)c34)CC2)cc1	2	5	2	92*	98*	93*
CCOc1cccc2cc(C(N)=O)c(=N)oc12	0	-6	x	-5	x	x
Cc1csc2c(N3CCN(C(=O)c4ccc(C(C)(C)C)cc4)CC3)ncnc12	2	-2	-4	77*	97*	84*
COC1=CC(=O)c2nc(Cl)ccc2C1=O	0	-2	x	64	36	33
Cc1csc2c(N3CCN(C(=O)Nc4ccc(Cl)c(Cl)c4)CC3)ncnc12	1	-2	3	81*	97*	84*
Cn1ccnc1C(=O)O[C@@H]1CCC[C@@]2(C(=O)N(Cc3ccccc3)c3ccccc32)[C@H]1NC(=O)CCc1ccccc1	x	-3	x	x	x	x
O=C(Nc1ccc([N+](=O)[O-])cc1)Nc1ccc(OC(F)F)c(Cl)c1	0	4	6	98*	99*	94*
OC[C@H]1OC([S-])[C@H](O)[C@@H](O)[C@@H]1O.[Au+] (stereo not given in full)	x	-30	x	x	x	x
COc1ccc(Nc2ncnc3sccc23)cc1OC	-1	4	0	-15	x	x
COc1ccccc1-c1noc(CCCC(=O)NC2CCCC2)n1	0	-5	2	-23	x	x
SMILES	PG9 Ab binder	Rev-erbA mod	NR2E3 ag-1	NR2E3 ag-2	NR2E3 ag confirm	GAL4-VP16 luc
Cc1nn(Cc2ccc(Cl)cc2)c(C)c1NC(=O)c1cc(-c2ccc3c(c2)OCO3)on1	-2	-2	-1	58	74*	51
CS(=O)(=O)Nc1cc2occ(NC=O)c(=O)c2cc1Oc1ccccc1	x	-2	x	x	x	x
N#CC(C(=O)NCCc1ccccc1)c1nc2ccccc2nc1N1CCOCC1 (stereo not given)	0	-3	-1	-11	x	x
C/C=N/NC(=O)c1cc(Br)ccc1O	-1	-8	-1	-4	x	x
O=C(NC(NNc1ccc([N+](=O)[O-])cc1)(C(F)(F)F)C(F)(F)F)c1ccc(Cl)cc1	2	-3	4	48	80*	85*
C[Si](C)(C)O[Si](C)(C)O[Si](C)(C)C	x	-4	x	x	x	x
O=C(Nc1ccc(F)cc1)OCc1cn(Cc2cccc(F)c2F)nn1	x	5	x	x	x	x
